From PMC3272321 (Chemical biology & drug design, 2011)
In brackets after ≈: the same amount, converted by molar mass.

What was measured:
aqueous solubility = assay type: physicochemical; details: water
[1] = system: lung adenocarcinoma H441 cells; test: cell proliferation by hexosaminidase assay; assay type: cell-based, Human; details: 1 and 10 μM, 24–72 h
In short: (§1)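 Cells seeded at 5×10^3/well, attached overnight, then exposed to the test compound for 24, 48 and 72 h. The compound was given from DMSO at 0.1% final DMSO in medium with 5% FBS, with DMSO-only controls. H441 were maintained in McCoy's 5A with 5% FBS. Panc-1 and MiaPaCa-2 were maintained in RPMI 1640 with 10% FBS. Readout was hexosaminidase: 7.5 mM p-nitrophenyl substrate solution (citrate, pH 5), 37°C 30 min, glycine/EDTA stop (pH 10.4), A405.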

[2] = system: pancreatic cancer cells Panc-1; test: cell proliferation by hexosaminidase assay; assay type: cell-based; details: Panc-1 cells, 1 and 10 μM, 24–72 h
In short: as §1

[3] = assay type: in vivo, athymic nude rats; details: for route of clearance: images through 24 h
xenograft Panc-1 tumors = test: mouse model of xenograft Panc-1 tumors; assay type: in vivo, athymic nude mice; details: 5 μg intraperitoneal daily for 3 weeks
In short: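 Five-week-old male athymic nude mice received 1 × 10^6 Panc-1 cells in each flank. Once tumors reached about 500 mm3, the test compound was given intraperitoneally at 5 μg/injection daily for 3 weeks. Tumors were measured weekly by caliper, with volume = length × width × depth × 0.5236. Tumors were excised and weighed at sacrifice. n = 4 per group versus untreated control, significance at p < 0.05.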

[4] = system: pancreatic cancer cells MiaPaCa-2; test: cell proliferation by hexosaminidase assay; assay type: cell-based; details: MiaPaCa-2 cells, 1 and 10 μM, 24–72 h
In short: as §1

[5] = Tc-99m-labeled EFAH, intravenous, rats, 24 h

solubility (aqueous solubility) [µg/mL] | injected dose accumulated in intestine [3, 5] [%] | injected dose accumulated in liver [3, 5] | accumulation of radiolabeled compound in tumor tissue ([3]; intravenous, rats with H441 xenograft, 24 h) | free Tc-99m radioactivity in rat urine by HPLC ([3]; urine collected after 30 min of injection) | Compound | anti-proliferative activity compared with EF24 [1] | anti-proliferative activity compared with EF24 [2] | route of clearance ([3]; intravenous, rats) | excised tumor weight (xenograft Panc-1 tumors; at necropsy, control about 2.5 g) [g] | mean tumor volume reduction (xenograft Panc-1 tumors; versus control) [%] | tumor weight decrease (xenograft Panc-1 tumors; versus control) [%] | anti-proliferative activity compared with EF24 [4]
1200 (≈ 3.85 mM) | – | – | – | – | O=C1C(=Cc2ccccc2F)CNCC1=Cc1ccccc1F [EF24, 3,5-Bis-(2-fluorobenzylidene)-4-piperidone, reference compound] | – | – | – | – | – | – | –
3500 (≈ 7.15 mM) | ~14.3 | Approximately 23.7% | – | – | NNc1ccc(C(=O)NCCN2CC(=Cc3ccccc3F)C(=O)C(=Cc3ccccc3F)C2)cn1 [EFAH, N-{2-[3,5-Bis-(2-fluorobenzylidene)-4-oxo-piperidin-1-yl]-ethyl}-6-hydrazinonicotinamide] | as effective as EF24 | as effective as EF24 | mostly eliminated by hepatobiliary route | 0.45 | 79 | 82 | as effective as EF24
– | – | – | measurable, but little | no free Tc-99m radioactivity was found | Tc-99m-labeled N-{2-[3,5-Bis-(2-fluorobenzylidene)-4-oxo-piperidin-1-yl]-ethyl}-6-hydrazinonicotinamide [Tc-99m-EFAH] | – | – | clearance depended on hepatobiliary route | – | – | – | –
